Hits are enriched below; roughly 4.6% of the tested compounds scored in any of these assays.
Arbovirus inh: antivirals against arbovirus infection, primary screen, cell-based, full library, 10K replicate subset; arbovirus infection cell-based antiviral screen; inhibition, % at 10 µM; actives 0.37% (n = 200,000); in the data active = inhibition above about 30%
Biofilm kill mix: clotrimazole potentiators killing C. albicans biofilm, primary screen, 4-compound mixtures. inhibition, % at 7.6 µM. C. albicans biofilm persisters + clotrimazole, fluorescence viability; primary screen in compound mixtures of four per well. actives 0.02% (n = 120,000);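 active = inhibition above 30.3% in the primary screen of four-compound pools, then above 30% when the compound was retested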;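 also: compounds exposed to preformed 24 h biofilms for 48 h; 0% = untreated biofilm control and 100% = clotrimazole plus chlorhexidine kill blank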
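Test system: C. albicans CAF4-2 wild-type biofilms; buffer or medium: RPMI/MOPS medium, pH 7.0; schedule: 24 h biofilm formation, then 48 h compound exposure, 37 °C; detection: Alamar Blue fluorescence; measure: percent inhibition of biofilm viability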
WT yeast gro inh: growth inhibition of WT strain, primary screen, mitochondrial fusion inhibitor project, WT and mutant strains, chemical genetic | actives 2.1% (n = 190,000) | AID 1362, 2008 | inhibition, % at 10 µM | mitochondrial fusion phenotypic screen; in the data active = inhibition above about 58%; tested in S. cerevisiae
p47phox inh: p47phox/p22phox peptide binding inhibitors, primary screen, biochemical, uHTS, NADPH oxidase regulatory subunit | Neutrophil cytosol factor 1 (Homo sapiens), P14598 | fluorescence polarization, 2 h | inhibition, % at 24.7 µM | actives 0.53% (n = 220,000) | AID 1274, 2008;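 active = inhibition above about 30%, limit read from the data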;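 also: 0% = p47phox with labelled peptide and 100% = labelled peptide alone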
Hck-Nef inh: inhibitors of Nef-activated human Hck kinase, primary screen, biochemical, Z-Lyte FRET, 384-well, Hck-YEEI; Tyrosine-protein kinase HCK (Homo sapiens), P08631; Recombinant Hck-YEEI plus Nef, Z-Lyte FRET kinase assay; inhibition, % at 20 µM; actives 0.68% (n = 220,000);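 active = Hck-Nef kinase inhibition above about 50%, limit read from the data; inactive = inhibition below that limit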;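 also: 0% = DMSO with Hck plus Nef and 100% = Hck alone without Nef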
Target sequence (P08631 whole entry, looked up): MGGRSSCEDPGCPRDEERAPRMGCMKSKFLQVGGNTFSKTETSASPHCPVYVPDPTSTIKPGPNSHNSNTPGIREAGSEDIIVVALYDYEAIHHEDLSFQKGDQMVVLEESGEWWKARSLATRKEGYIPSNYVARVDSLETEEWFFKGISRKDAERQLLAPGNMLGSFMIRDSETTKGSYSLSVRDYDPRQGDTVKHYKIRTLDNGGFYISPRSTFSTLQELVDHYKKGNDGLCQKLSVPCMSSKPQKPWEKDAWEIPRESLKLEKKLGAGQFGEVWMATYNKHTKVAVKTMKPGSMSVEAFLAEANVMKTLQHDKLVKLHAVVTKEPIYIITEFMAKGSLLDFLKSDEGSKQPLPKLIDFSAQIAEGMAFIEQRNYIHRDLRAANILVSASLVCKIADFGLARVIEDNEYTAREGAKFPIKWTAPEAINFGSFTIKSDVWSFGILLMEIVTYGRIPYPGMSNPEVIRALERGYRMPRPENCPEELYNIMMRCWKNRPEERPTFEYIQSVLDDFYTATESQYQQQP
RAM network inh: inhibitors of the yeast RAM network, primary screen, dse1pr::URA3 reporter, 5-FOA selection | S. cerevisiae dse1pr::URA3 reporter, 5-FOA growth OD615, 2 d; analog-sensitive cbk1-as2 kinase mutant strain | actives 1.8% (n = 190,000) | inhibition, % at 50 µM;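 active = inhibition above a set limit, 3 SD over mean compound inhibition, cut at about 8.4% in these data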;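 also: 0% = DMSO-only wells with no growth and 100% = 10 µM 1-NA-PP1 full growth; inhibition rescues growth on 5-FOA so higher OD means more RAM inhibition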
Hck Nef conf: retest of Hck:Nef kinase inhibitor hits, confirmation, biochemical, Z-Lyte FRET, 384-well, p-Tyr peptide counterscreen. shares compounds with Hck-Nef inh. Recombinant Hck-YEEI:Nef, Z-Lyte FRET kinase assay. calls only at 10 µM. actives 28% (n = 1,300). AID 463188, 2010;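 active = average inhibition of at least 50%, with Z-scores no higher than 3 in both the phospho-tyrosine peptide and fluorescence counterscreens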
Numbers without * were called inactive; i = inactive; · = no result given; + = active, no number.

SMILES	Arbovirus inh	Biofilm kill mix	WT yeast gro inh	p47phox inh	Hck-Nef inh	RAM network inh	Hck Nef conf
COC(=O)C1=CN(C)C=C(C(=O)OC)C1c1ccsc1	7	·	8	-1	53*	1	i
Cc1ccc(NC(=O)c2ccc(Nc3c([N+](=O)[O-])cc([N+](=O)[O-])cc3[N+](=O)[O-])cc2)cc1	-28	24	60*	-18	3	6	·
Cc1cccc(C(=O)NCc2nnc(SCC(=O)NC(C)c3ccccc3)n2C)c1 (centres undefined)	4	17	-11	-3	3	-1	·
CSc1ccccc1NC(=O)CN(C1CCCCC1)S(C)(=O)=O	3	·	-8	-17	0	1	·
NC(=O)c1cc(Br)cc2c3c([nH]c12)CCCC3	0	·	66*	-10	58*	-1	+
CN=c1scc(-c2ccco2)n1/N=C/c1ccc(O)c(O)c1	-8	9	4	-20	51*	2	i
COc1c(O)c(O)c2oc(-c3ccccc3)cc(=O)c2c1OC	0	20	4	-8	66*	1	+
O=C(c1ccccc1)N1CCN(c2ccc([N+](=O)[O-])c(NCC3CCCO3)c2)CC1 (centres undefined)	-4	3	-15	-4	-3	0	·
O=C1/C(=C/C=C/c2ccco2)SC(=S)N1NS(=O)(=O)c1ccccc1	·	3	·	-38	102*	·	+
CCOC(=O)Cc1c(C)c2c(O)cc(O)cc2oc1=O	-10	·	·	-5	50*	2	i
O=C(N/N=C/c1ccc(Cl)c([N+](=O)[O-])c1)c1cc(-c2ccc3c4c(cccc24)CC3)n[nH]1	·	16	·	4	62*	·	i
COc1ccc(N(CC(=O)Nc2ccc3c(c2)OCO3)S(=O)(=O)c2ccccc2)cc1	-18	-8	12	0	15	4	·
O=C1CN(C(=O)COC(=O)/C=C/c2ccco2)c2ccccc2N1	1	-4	0	-10	53*	1	i
CC(C)CCNC(=O)C1CCCN1C(=O)NC1CCCCC1 (centres undefined)	4	8	-7	-3	7	2	·
COc1ccc(NC(=O)c2cc([N+](=O)[O-])ccc2O)cc1	-8	24	18	-10	52*	2	i
CCCN1C(=O)/C(=C\C=C2/Sc3ccccc3N2CC)SC1=S	-1	8	13	77*	33	8	·
CCOC(=O)C1=C(C)NC(C)=C(C(=O)OCC)C1/C=C/c1ccccc1	1	·	18	-14	2	3	·
CC(NS(C)(=O)=O)C(c1cccs1)N1CCN(C)CC1 (centres undefined)	3	·	-6	-10	2	1	·
CC(C)N(C(=O)C[n+]1ccsc1N)c1ccccc1	4	13	4	-4	2	2	·
Cc1cc(C)n2c(=O)c3ccc(Cl)cc3nc2c1C#N	2	10	53	-25	10	0	·
Cc1ccc(C(=O)N2CCN(c3ccc(C(F)(F)F)cn3)CC2)cc1	8	·	-3	-4	1	2	·
Cc1ccccc1CNC(=O)c1ccc(Cl)c([N+](=O)[O-])c1	2	9	46	-5	2	-1	·
N#Cc1cccc(NC(=O)COC(=O)c2cccc(N3C(=O)c4ccccc4C3=O)c2)c1	4	13	9	-7	56*	2	i
Cc1ccc(/C=C/c2ccc(=O)n(Cc3ccc(F)cc3)n2)cc1	-5	-16	2	-10	-3	6	·
Cc1cc(OCc2ccc(F)cc2)nc(-c2ccccc2O)n1	20	·	16	-6	3	4	·
SMILES	Arbovirus inh	Biofilm kill mix	WT yeast gro inh	p47phox inh	Hck-Nef inh	RAM network inh	Hck Nef conf
Cc1cccc(NC(=O)NCCc2ccc(Cl)cc2)c1	-5	-2	8	3	-21	0	·
Cc1ccc2occ(C3NC(C(=O)O)CS3)c(=O)c2c1 (centres undefined)	-6	5	2	-9	83*	-1	+
O=C(N=Nc1c(O)[nH]c2ccccc12)c1ccc(CN2CCOCC2)cc1	2	8	-1	-5	94*	1	+
Cc1c(Cl)cccc1NS(=O)(=O)c1ccc2c(c1)C1C=CCC1C(c1ccc(C(=O)O)cc1)N2 (centres undefined)	-4	12	1	6	63*	8	+
CCOC(=O)Nc1ccc2nc(Sc3ccc(Cl)cc3)sc2c1	·	23	·	-7	31	·	·
O=C(O)C1CSC(c2ccco2)N1 (centres undefined)	12	-7	-7	-1	10	1	·
COc1cc(/C=C2\SC(c3ccccc3)=NC2=O)cc(Cl)c1O	-1	6	34	-26	50*	0	+
N#CCCN1CCN(C(CNS(=O)(=O)c2ccc(Cl)cc2)c2ccccc2)CC1 (centres undefined)	1	·	8	-5	1	2	·
Cc1ccc(-n2cccc2/C=C2\C(=N)N3N=C(c4ccco4)SC3=NC2=O)cc1	46*	23	44	-81	70*	0	+
O=C1CCC([N+](=O)[O-])C(c2ccc3c(c2)OCO3)N1 (centres undefined)	-2	27	1	-3	19	0	·
CCN(CC)c1ccc(-c2nn3c(-c4ccccc4OC)nnc3s2)cc1	-33	·	34	-55	51*	2	i
CS(=O)(=O)N(CC(=O)N/N=C/c1ccc(OCC(=O)N2CCOCC2)cc1)c1ccccc1Cl	11	2	-2	5	129*	-1	i
CCNc1nc(NC(C)C)nc(N(C#N)Cc2ccccc2)n1	9	·	8	-12	1	1	·
Cc1ccc(-c2nc3ccccc3s2)cc1NC(=O)c1cc(-n2cnnc2)ccc1Cl	-14	·	-15	1	91*	5	i
Cc1ccc(-c2nnnn2C2C/C(=N\NC(N)=S)C3OCC2O3)cc1 (centres undefined)	19	12	11	-1	20	1	·
OCCCNCc1cccc2ccccc12	1	·	4	-3	0	1	·
COc1ccc(-n2c(N)cc(=O)[nH]c2=O)cc1	·	15	·	-8	52*	·	i
O=c1c2cc(Br)ccc2nc(-c2ccc([N+](=O)[O-])cc2)n1O	-7	18	26	-11	-1	-1	·
CC1=NN2C(=N)/C(=C\c3ccc(SCc4ccccc4)o3)C(=O)N=C2S1	35*	·	·	-86	-4	5	·
Cc1cc(N/N=C/c2ccc(Cl)cc2Cl)nc(NCc2ccccc2)n1	-22	12	83*	-3	-1	-1	·
Cn1c(=O)cc(SCC(=O)NCCC2=CCCCC2)c2cc(Cl)ccc21	10	6	9	-14	1	2	·
